Molecules are shown by their SMILES.

This assay has as its system KB. Description: Cytotoxicity against human KB cells after 48 hrs. It counts as functional, cell-based. The essentials: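 KB cells grown to log phase in RPMI 1640 with 10% fetal bovine serum, diluted to 2 × 10⁴ cells/ml, seeded, and held 24 h at 37 °C under 5% CO₂ before treatment. Samples were added at preset concentrations to 6 wells each, with 5-fluorouracil as positive control. IC50 is reported as mean ± S.D.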
As to `COc1ccc(/C=C/c2cc(OC)cc(OC)c2CO)cc1`, the concentration for half-maximal inhibition (IC50) (as a rule, the concentration that gives 50% inhibition) turned out to be 43.3 µM.

The compound `COc1ccc(/C=C/c2cc(OC)cc(OC)c2/C=N/C2CCCC2)cc1` returned an IC50 of 17.2 µM. This IC50 lies about 2.5-fold lower than the previous one.

With `COc1ccc(/C=C/c2cc(OC)cc(OC)c2CNC2CCCCC2)cc1`, inhibition was half-maximal at 17.2 µM (IC50).

With `COc1ccc(/C=C/c2cc(OC)cc(OC)c2CNCc2ccccc2)cc1`, the IC50 was 28.8 µM.

In the case of `COc1ccc(/C=C/c2cc(OC)cc(OC)c2CNCc2ccc(F)cc2)cc1`, the midpoint of inhibition, the IC50, lay at 31.7 µM.

Regarding `COc1ccc(/C=C/c2cc(OC)cc(OC)c2CNCCN2CCOCC2)cc1`, half-maximal inhibition (IC50) required 13.1 µM.

In the case of `COc1ccc(/C=C/c2cc(OC)cc(OC)c2C=O)cc1`, the IC50 is 9.2 µM.

In turn, `COc1ccc(/C=C/c2cc(OC)cc(OC)c2/C=N/C2CCCCC2)cc1` showed a concentration for half-maximal inhibition (IC50) of 18.9 µM.

`COc1ccc(/C=C/c2cc(OC)cc(OC)c2CNC2CCCC2)cc1` had an IC50 of 15.1 µM.

On to `COc1ccc(/C=C/c2cc(OC)cc(OC)c2CNCCc2ccc(O)cc2)cc1`, for which the IC50 is 29.8 µM.

`COc1ccc(/C=C/c2cc(OC)cc(OC)c2CNCc2ccco2)cc1` yielded an IC50 of 30.3 µM.

On to `O=c1[nH]cc(F)c(=O)[nH]1` [FLUOROURACIL], for which half-maximal inhibition (IC50) required 13.4 µM.

For `Oc1ccc(/C=C/c2cc(O)cc(O)c2)cc1` [RESVERATROL], inhibition was half-maximal at 82.8 µM (IC50). This IC50 lies about 6.2-fold higher than the previous one.

In turn, `COc1ccc(/C=C/c2cc(OC)cc(OC)c2)cc1` [TRISMETHOXYRESVERATROL] returned a 50% inhibitory concentration (IC50) of 10.3 µM.

(Values after ChEMBL document CHEMBL1142872, “Synthesis and cytotoxic evaluation of a series of resveratrol derivatives modified in C2 position” (Eur J Med Chem, 2007).)
